A short description of series [1]: Inhibition of recombinant wild type HIV1 reverse transcriptase using DIG-dUTP/biotin-dUTP/dTTP assessed as suppression of biotin-dUTP incorporation after 1 hr by ELISA. Also noted: species or system Human immunodeficiency virus 1. In short, it runs like this: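 Recombinant WT HIV-1 RT in a Roche colorimetric kit: template plus DIG-dUTP, biotin-dUTP and dTTP, ±inhibitor, 1 h at 37 °C. Product captured on streptavidin plate 1 h at 37 °C, anti-DIG-POD 1 h at 37 °C, ABTS developed at 25 °C, read at OD405. IC50 is the concentration inhibiting biotin-dUTP incorporation by 50%.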

Series [2] concerns Human immunodeficiency virus 1. Nature of the series: Antiviral activity against wild type HIV1 3B harboring reverse transcriptase infected in human MT4 cells assessed as protection against virus induced cytotoxicity after 5 days by MTT assay. It counts as functional, cell-based. Conditions: Human immunodeficiency virus 1, 3B, MT4, 120 h. The method, boiled down: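 MTT cytopathicity assay in MT-4 cells (6 × 10^5 cells/mL). Compounds serially diluted 5-fold in triplicate wells, run in parallel on infected and mock-infected cells. Virus added at 100−300 CCID50 per well. Viability read spectrophotometrically at 540 and 690 nm after 5 days, using the median OD of three wells.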

Series [3] is described as follows: Antiviral activity against HIV2 ROD harboring reverse transcriptase infected in human MT4 cells assessed as protection against virus induced cytotoxicity after 5 days by MTT assay. The series is classed as functional, cell-based, Human immunodeficiency virus type 2 (ISOLATE ROD). As to conditions: Human immunodeficiency virus 2, MT4, 120 h. The method, boiled down:
(§1)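 MTT cytopathicity assay in MT-4 cells (6 × 10^5 cells/mL). Compounds serially diluted 5-fold in triplicate wells, run in parallel on infected and mock-infected cells. Virus added at 100−300 CCID50 per well. Viability read spectrophotometrically at 540 and 690 nm after 5 days, using the median OD of three wells. EC50 is the concentration giving 50% protection from viral cytopathogenicity.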
(In general: Formazan colour is commonly taken as a measure of viable cells.)

Series [4] can be described thus: Cytotoxicity against human mock-infected MT4 cells assessed as reduction in cell viability after 5 days by MTT assay. The series is classed as toxicity, cell-based. The method, boiled down:
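Mock-infected MT-4 cells (6 × 10^5 cells/mL at seeding) with serial 5-fold compound dilutions in triplicate wells. Viability read by MTT after 5 days, absorbance at 540 and 690 nm, median OD of three wells. CC50 is the concentration reducing OD540 of mock-infected cells by 50%.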

The test system of series [5] is Human immunodeficiency virus 1. The series is described as follows: Antiviral activity against HIV1 3B harboring reverse transcriptase L100I mutant infected in human MT4 cells assessed as protection against virus induced cytotoxicity after 5 days by MTT assay. The series is classed as functional, cell-based. Conditions: Human immunodeficiency virus 1, 3B, MT4, 120 h. In short, it runs like this: as §1

In series [6] the test system is Human immunodeficiency virus 1. The series is described as follows: Antiviral activity against HIV1 3B harboring reverse transcriptase K103N mutant infected in human MT4 cells assessed as protection against virus induced cytotoxicity after 5 days by MTT assay. The series is classed as functional, cell-based. As to conditions: Human immunodeficiency virus 1, 3B, MT4, 120 h. In short, it runs like this:
as §1

Series [7] relates to Human immunodeficiency virus 1. The series is described as follows: Antiviral activity against HIV1 3B harboring reverse transcriptase Y188L mutant infected in human MT4 cells assessed as protection against virus induced cytotoxicity after 5 days by MTT assay. It counts as functional, cell-based. As to conditions: Human immunodeficiency virus 1, 3B, MT4, 120 h. In short, it runs like this: as §1

Series [8] deals with Human immunodeficiency virus 1. Nature of the series: Antiviral activity against HIV1 3B harboring reverse transcriptase F227L/V106A double mutant infected in human MT4 cells assessed as protection against virus induced cytotoxicity after 5 days by MTT assay. It counts as functional, cell-based. As to conditions: Human immunodeficiency virus 1, 3B, MT4, 120 h. In short, it runs like this: as §1

The nature of series [9]: Selectivity index, ratio of CC50 for human mock-infected MT4 cells to EC50 for HIV1 3B harboring reverse transcriptase L100I mutant infected in human MT4 cells. It counts as toxicity, cell-based. Conditions: MT4 cells (mock-infected for CC50, HIV-1 infected for EC50). The method, boiled down:
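Selectivity index is CC50/EC50. CC50 is the concentration that reduces OD540 of mock-infected MT-4 cells by 50% in the 5-day MTT assay. EC50 is the 50% protection from virus-induced cytopathicity, measured in parallel on infected wells.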

Series [10] concerns Human immunodeficiency virus 1. The series is described as follows: Potency index, ratio of ETV EC50 to compound EC50 for HIV1 3B harboring reverse transcriptase YI88L mutant infected in human MT4 cells. The series is classed as functional.
Series [11] relates to Human immunodeficiency virus 1. Nature of the series: Fold resistance, ratio of EC50 for HIV1 3B harboring reverse transcriptase Y188L mutant infected in human MT4 cells to EC50 for wild type HIV1 3B harboring reverse transcriptase infected in human MT4 cells. It counts as functional. The method, boiled down:
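Fold resistance is the EC50 against the mutant HIV-1 strain divided by the EC50 against WT IIIB. Both EC50s come from the MT-4 MTT cytoprotection assay (5-day read, 100−300 CCID50 inoculum).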

The target of series [12] is Human immunodeficiency virus type 1 reverse transcriptase (Human immunodeficiency virus 1, UniProt Q72547, K103N/Y181C). The series is described as follows: Inhibition of recombinant HIV1 reverse transcriptase K103N/Y181C double mutant using DIG-dUTP/biotin-dUTP/dTTP assessed as suppression of biotin-dUTP incorporation after 1 hr by ELISA. Background: In an ELISA, binding on a coated surface is turned into a signal by an enzyme label.

Series [13] has as its system Human immunodeficiency virus 1. The series is described as follows: Fold resistance, ratio of IC50 for recombinant HIV1 reverse transcriptase K103N/Y181C double mutant to IC50 for wild type HIV1 reverse transcriptase. The method, boiled down: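 Ratio of mutant to WT IC50. Recombinant WT and K103N/Y181C RT were assayed with a kit: template plus DIG-dUTP, biotin-dUTP and dTTP, with or without inhibitor, 1 h at 37 °C. Product was captured on streptavidin, detected with anti-DIG-POD and ABTS, and read at 405 nm. IC50 is the concentration inhibiting biotin-dUTP incorporation by 50%.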

Series [14] in a line: MRT (0 to t) in Sprague-Dawley rat plasma at 8 mg/kg administered through oral gavage measured at 5 mins to 24 hrs post dosing by LC/MS analysis. The series is classed as ADME, organism-based. The method, boiled down:
(§2)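 Male Sprague-Dawley rats, ten randomly split into two groups (n = 5), single gavage dose of 8 or 16 mg·kg−1 in PEG 400/normal saline (70/30, V/V). Jugular sinus blood into heparinized tubes at 5 min to 24 h; plasma separated at 2200g for 8 min, stored −20 °C. Methanol precipitation with internal standard, LC-MS quantitation against plasma standard curves. Parameters reported as mean ± SD.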

A short description of series [15]: MRT (0 to infinity) in Sprague-Dawley rat plasma at 8 mg/kg administered through oral gavage measured at 5 mins to 24 hrs post dosing by LC/MS analysis. The series is classed as ADME, organism-based. In short, it runs like this:
as §2

A short description of series [16]: Cmax in Sprague-Dawley rat plasma at 8 mg/kg administered through oral gavage measured at 5 mins to 24 hrs post dosing by LC/MS analysis. It counts as ADME, organism-based. Also on record: dose 8 mg/kg, route oral. As to conditions: in vivo. The method, boiled down: as §2
The nature of series [17]: AUC (0 to t) in Sprague-Dawley rat plasma at 16 mg/kg administered through oral gavage measured at 5 mins to 24 hrs post dosing by LC/MS analysis. It counts as ADME, organism-based. Also noted: time lower 0.083 hr, dose 16 mg/kg, time upper 24 hr, route oral. The method, boiled down:
as §2

Series [18] is described as follows: AUC (0 to infinity) in Sprague-Dawley rat plasma at 16 mg/kg administered through oral gavage measured at 5 mins to 24 hrs post dosing by LC/MS analysis. Also noted: dose 16 mg/kg, time infinity, route oral. As to conditions: in vivo. The series is classed as ADME, organism-based. In short, it runs like this:
as §2

Series [19] is described as follows: AUMC (0 to infinity) in Sprague-Dawley rat plasma at 16 mg/kg administered through oral gavage measured at 5 mins to 24 hrs post dosing by LC/MS analysis. The series is classed as ADME, organism-based. Conditions: in vivo. In short, it runs like this:
as §2

Series [20] can be described thus: MRT (0 to t) in Sprague-Dawley rat plasma at 16 mg/kg administered through oral gavage measured at 5 mins to 24 hrs post dosing by LC/MS analysis. It counts as ADME, organism-based. In short, it runs like this: as §2
Series [21] in a line: VRT (0 to t) in Sprague-Dawley rat plasma at 16 mg/kg administered through oral gavage measured at 5 mins to 24 hrs post dosing by LC/MS analysis. Conditions: in vivo. The series is classed as ADME, organism-based. In short, it runs like this:
as §2

Series [22] in a line: Apparent clearance during terminal phase in Sprague-Dawley rat plasma at 16 mg/kg administered through oral gavage measured at 5 mins to 24 hrs post dosing by LC/MS analysis. It counts as ADME, organism-based. Conditions: read-out: CLz/F (converted). The method, boiled down:
as §2

By IC50 is commonly meant the concentration at which inhibition is half-maximal. By EC50 is commonly meant the concentration needed to bring the measured effect to its halfway point. By CC50 is commonly meant the concentration giving 50% cytotoxicity. A word on the MRT last: it is the average time that molecules of a dose stay in the body. The term MRT inf denotes the average time that molecules of a dose stay in the body. Usually Cmax stands for the highest concentration seen after dosing. What is called AUC(0-t) is the area under the concentration-time curve up to a stated or last time point. The term AUC denotes the area under the concentration-time curve, a measure of exposure.

For the compound `Cc1cc(C#N)cc(C)c1Oc1nc(NC2CCN(Cc3ccc(S(N)(=O)=O)cc3)CC2)nc2ccsc12`, the IC50 in [1] stood at 300 nM; in series [12] it was 360 nM. In addition, the concentration giving a half-maximal response (EC50) in series [2] was 1.4 nM; in series [3], no less than 228000 nM; in series [5] it was 3.4 nM; in series [6], 2.9 nM; in series [7], 3 nM; in [8] it was 4.2 nM. Besides, the half-maximal cytotoxic concentration (CC50) at 120 h in [4] was greater than 228000 nM. The selectivity ratio in series [9] was greater than 159000. Moreover, the “Ratio EC50” value was 7 in [10] and less than 3 in series [11]. The Ratio IC50 in series [13] was determined as 1.2. The mean residence time (MRT last) in [14] came out at 3.44 h; in series [20] it was 3.25 h. The compound also gave an MRT inf in series [15] of 3.84 h. Further, the concentration in [16] peaked (Cmax) at 415 ng/mL. For the same compound, the area under the curve AUC(0-t) in series [17] was 1670 ng·h/mL. Moreover, the exposure (AUC) in series [18] was determined as 1756.7 ng·h/mL. The same compound yielded an AUMC in [19] of 7215.795 ug/L.hr. In series [21], the “VRT(t)” value was found to be 9.29 hr2. Further, the CL/F in series [22] is 155 mL/min/kg.

The values above are taken from ChEMBL document CHEMBL3853327 (J Med Chem, 2016).
